The list is not random: actives were taken first. Their share in the collection is about 5.4%.
PLAP act = PLAP enzyme activators, biochemical, luminescence, HTS; Alkaline phosphatase, placental type (Homo sapiens), P05187; purified PLAP enzyme, luminescent substrate read-out; active compounds read high; activation fold at 20 µM; 96,000 tested, 1.2% active; AID 696, 2007; in the data active means activation fold above about 2
Target sequence (P05187 whole entry, looked up): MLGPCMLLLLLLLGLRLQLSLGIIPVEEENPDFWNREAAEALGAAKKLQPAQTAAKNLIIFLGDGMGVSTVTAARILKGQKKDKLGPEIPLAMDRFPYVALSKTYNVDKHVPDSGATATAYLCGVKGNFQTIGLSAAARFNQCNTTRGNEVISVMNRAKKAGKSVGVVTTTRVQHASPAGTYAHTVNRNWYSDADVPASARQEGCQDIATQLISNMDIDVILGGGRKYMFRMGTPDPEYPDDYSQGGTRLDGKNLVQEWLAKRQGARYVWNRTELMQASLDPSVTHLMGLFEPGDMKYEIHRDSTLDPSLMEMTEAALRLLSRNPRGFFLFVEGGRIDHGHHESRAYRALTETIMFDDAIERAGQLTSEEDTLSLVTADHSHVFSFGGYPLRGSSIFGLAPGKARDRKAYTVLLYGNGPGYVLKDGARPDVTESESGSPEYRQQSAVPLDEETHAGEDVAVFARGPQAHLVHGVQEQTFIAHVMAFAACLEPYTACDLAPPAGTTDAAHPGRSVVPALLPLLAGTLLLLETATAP
Ecoli tolC = growth inhibitors of E. coli tolC mutant, primary screen, strain BW25113 ΔtolC::kan, 384-well. OD615. growth inhibition, % at 10 µM (by protocol). 65,000 tested, 2.2% active;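 active means growth inhibition at or above a cutoff equal to the mean over every tested compound plus 3 SD, cut at about 60% in these data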;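 further: growth measured after 20 h incubation at 37 °C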
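signal = optical density read at 615 nm | test system = E. coli ΔtolC::kan strain BW25113 | timing = 20 h compound exposure of bacteria at 37 °C | buffer or medium = LB medium plus 50 µg/mL kanamycin | compound dosing = 10 µM final, single dose | evaluation = % inhibition of E. coli growth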
HePTP inh = inhibitors of human HePTP phosphatase, primary screen, biochemical, absorbance, leukemia target; Tyrosine-protein phosphatase non-receptor type 7 (Homo sapiens), P35236; recombinant HePTP phosphatase activity, OD absorbance; inhibition, % at 20 µM; 110,000 tested, 0.64% active; AID 521, 2006; in the data active means inhibition above about 50%;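 further: plate controls were vehicle for no effect and reference inhibitor for full effect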
PostGolgi yeast = phenotypic screen on post-Golgi transport, primary screen. post-Golgi transport phenotypic cell assay. inhibition, % at 10 µM. 98,000 tested, 0.9% active. AID 739, 2007;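 further: yeast cells grown in 1536-well plates; yeast grown about 18 h at 30C before absorbance read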
Ecoli WT expand = growth inhibitors of wild-type E. coli, primary screen, strain BW25113, expanded library, OD600; growth inhibition, % at 100 µM; AID 710, 2007; 98,000 tested, 0.15% active; OD600 absorbance;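 active means growth inhibition above about 50% at one test dose, limit read from the data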;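 further: growth measured after 20 h incubation at 37 °C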
PostGolgi ctrl = growth inhibition of yeast control strain, primary screen, counter-screen for post-Golgi transport modulator project; efflux-deficient yeast background strain, growth absorbance A615, 16 h; inhibition, % at 10 µM; 98,000 tested, 5% active
* = called active by the depositor; nt = not tested or not shown; ! = not confirmed by another sample. Unless noted, no stated cut-off is given here; in the data, active means inhibition above about 30%; inactive means the rest.

SMILES	PLAP act	Ecoli tolC	HePTP inh	PostGolgi yeast	Ecoli WT expand	PostGolgi ctrl
COc1cc(Cl)cc(/C=N/NC2=NS(=O)(=O)c3ccccc32)c1O	nt	nt	-2.4	nt	nt	nt
CCC12CN3CC(CC)(CN(C1)C3c1ccc(OC)cc1)C2=O (stereo not given)	nt	nt	-7.0	nt	nt	nt
COc1ccc(S(=O)(=O)n2cnc3cc(C)c(C)cc32)cc1C	1.3	77.5*	10.8	1.3	-1.0	14.3
Cc1occc1C(=O)NNC(=S)Nc1ccccc1	1.9	nt	nt	-5.6	2.0	1.3
Cc1ccc(C=Nc2ccc(F)cc2)o1	nt	nt	-0.8	nt	nt	nt
O=C(OCC(=O)N1CCN(C(=O)c2ccco2)CC1)c1cn(-c2ccccc2)nc1-c1ccccc1	1.6	10.1	6.2	47.7*	-5.0	100.7*
CCN(CC)CCNc1ccc(Nc2ccnc3cc4ccccc4cc23)cc1	nt	nt	2.5	nt	nt	nt
C=CCN1C(=O)/C(=C\c2cc3c(cc2Cl)OCO3)C(=O)NC1=S	nt	nt	1.1	nt	nt	nt
Fc1cccc(-c2cc3nc4c(c(N5CCN(c6cnccn6)CC5)n3n2)CCCC4)c1	nt	-1.1	14.3	nt	nt	nt
Cc1sc2nc(SCC(=O)C(C)(C)C)n(Cc3ccco3)c(=O)c2c1C	1	nt	nt	2.5	-15.0	39.2*
Cc1ccccc1-c1nc(CN2CCC(C(=O)NC3CCN(Cc4ccccc4)CC3)CC2)c(C)o1	nt	2.2	17.7	nt	nt	nt
O=[N+]([O-])c1ccc(OC/C=C2\Oc3ccc([N+](=O)[O-])cc3C2N2CCOCC2)cc1 (stereo not given)	1.3	nt	nt	11.7	-19.0	35.2*
O=C(C[n+]1cccc(NC(=O)c2ccccc2)c1)c1ccc(NC(=O)c2ccccc2)cc1	1.1	nt	nt	-16.6	62.0*	4.8
C=CCOc1c(CNc2ccc(C(=O)O)cc2)cccc1OCC	1	nt	nt	0.0	-2.0	7.2
COc1cccc(-c2nc(CS(=O)CC(=O)NC3CCCC3)c(C)o2)c1 (stereo not given)	1.6	-9.3	3.3	9.3	-3.0	-1.0
Cc1sc(NC(=O)c2cc(Cl)ccc2Cl)c(C#N)c1C	nt	nt	103.0*	nt	nt	nt
CCCCN(C)S(=O)(=O)c1ccc(C(=O)Nc2nnc(-c3cccs3)o2)cc1	1	100.0*	6.5	14.6	1.0	7.3
Cc1cc(-c2ccccc2)c2nncn2n1	1.1	-9.1	78.0*!	-2.4	6.0	9.7
COc1ccc(C(=O)NN(C)c2nc(-c3ccccc3)nnc2C(F)(F)F)cc1	1.1	nt	nt	2.3	-5.0	35.2*
CCOc1ccccc1-c1nc(-c2cc3ccc(C)cc3[nH]c2=O)no1	nt	-0.8	4.6	-7.7	-14.0	30.8*
Fc1cccc(-c2cc3nc4c(c(N5CCOCC5)n3n2)CCCC4)c1	1.7	100.0*	8.9	15.5	-7.0	70.3*
O=[N+]([O-])c1ccc(N2CCN(S(=O)(=O)c3ccc(F)cc3)CC2)cc1	nt	nt	5.5	nt	nt	nt
NS(=O)(=O)c1ccc(CNS(=O)(=O)c2ccc([N+](=O)[O-])cc2)cc1	nt	nt	1.9	nt	nt	nt
CS(=O)(=O)c1nc(-c2ccccc2)cc(C(F)(F)F)n1	nt	19.8	-5.0	25.7	19.0	51.1*
O=S(=O)(Nc1ccc2c(c1)oc1ccccc12)N1CCCC1	1	4.0	8.5	-13.4	-6.0	47.0*
SMILES	PLAP act	Ecoli tolC	HePTP inh	PostGolgi yeast	Ecoli WT expand	PostGolgi ctrl
CCN(CC)C(=O)c1cn(-c2ccccc2)nc1-c1ccc(Br)cc1	nt	nt	-3.5	nt	nt	nt
COc1ccc(OC)c(-c2cc(C(=O)Nc3c(C)nn(Cc4ccc(Cl)cc4)c3C)no2)c1	1.3	40.2	-0.3	-8.6	-7.0	33.5*
CCCC(=O)c1ccc(N2CCN(C(=O)CCC)CC2)c(F)c1	nt	nt	7.6	nt	nt	nt
Cc1nn(-c2ccc(Cl)c(Cl)c2Cl)c(=O)c2ccccc12	0.8	nt	nt	-9.2	-10.0	29.4
CCOc1ccc(C(=O)Nc2ncc([N+](=O)[O-])s2)cc1OCC	nt	nt	17.4	nt	nt	nt
COc1ccc(C(c2nnnn2Cc2ccc(F)cc2)N2CCN(c3ccc(OC)cc3)CC2)cc1 (stereo not given)	1.5	25.7	0.8	2.9	-10.0	28.9
N#C/C(=C\c1c(O)n(-c2c(Cl)cccc2Cl)c2ccccc12)C(N)=NCc1ccccc1	nt	nt	-1.9	nt	nt	nt
NC(=O)C1CCN(Cc2nc3cc(Cl)ccc3c(=O)[nH]2)CC1	2*	nt	nt	-0.8	-1.0	4.9
Cc1cccc(Nc2ncnc3nc[nH]c23)c1	nt	-4.9	2.3	3.2	1.0	-3.4
Cc1cc(C)c2cc(C(O)c3nnnn3Cc3ccccc3)c(=O)[nH]c2c1 (stereo not given)	1	13.6	-9.7	11.8	2.0	-2.4
OCCNCc1cc(Br)ccc1OCc1ccc(Cl)cc1	1.1	nt	nt	-5.5	32.0	0.8
CN(c1ccccc1)c1ccc(C2NN=C(c3ccccc3)S2)cc1 (stereo not given)	nt	nt	7.9	nt	nt	nt
CCOc1ccccc1N(CC(=O)Nc1ccc2c(c1)OCO2)S(C)(=O)=O	1	1.6	1.2	-13.2	6.0	4.5
CCOc1ccc(NC(=O)CCN2C(=O)S/C(=C\c3ccc(OC)c(OC)c3)C2=O)cc1	nt	nt	6.4	nt	nt	nt
Cc1ccccc1OCC(O)Cn1c2ccccc2c2ccccc21 (stereo not given)	0.9	nt	nt	-5.7	-11.0	38.5*
CCOC(=O)c1ccc(N2NC(=O)/C(=C/c3ccc(-c4ccc(Cl)c(C(=O)O)c4)o3)C2=O)cc1	nt	nt	50.6*	nt	nt	nt
COC(=O)c1cc(OC)c(OC)cc1NC(=O)CSc1ccccc1	1.4	nt	nt	-1.4	-1.0	43.4*
CCOc1cccc(Oc2ccc(C(F)(F)F)cn2)c1	1	-1.9	5.4	1.6	8.0	33.9*
CC(C)(C)NC(=O)c1ccc(COc2ccccc2Br)o1	1	16.4	-6.1	-0.9	11.0	32.6*
O=C(Nc1ccccc1Cl)c1ccccc1Oc1ccc(C(F)(F)F)cc1[N+](=O)[O-]	1.3	nt	nt	-0.8	-18.0	54.1*
CCc1ccc(/C(=C2/OC(=O)c3ccccc32)[N+](=O)[O-])cc1	nt	nt	-4.3	nt	nt	nt
O=C(O)c1cc(-c2ccc(Cl)cc2)nc2ccc(Br)cc12	nt	nt	2.5	nt	nt	nt
CCn1c(=S)[nH]c2ccccc21	2.1*	nt	nt	-1.7	6.0	9.7
Cc1ccc(S(=O)(=O)NCCN=C(CN2CCCC2)NS(=O)(=O)c2ccc(C)cc2)cc1	1.6	24.6	6.3	-1.7	-4.0	32.4*
COc1ccc(NC(=O)NCCCN2CCN(c3cc(C)ccc3C)CC2)cc1	2*	21.1	8.4	6.4	17.0	3.2
CC1(O)N(Cc2ccccc2)C(=O)OC12CCCCC2 (stereo not given)	1	-2.1	2.7	-5.3	2.0	45.8*

Bioassay records: PubChem, several laboratories
